Reference: ChEMBL document CHEMBL1151319, “Antiplatelet aggregation constituents from Annona purpurea” (1998)

Experiments:
Set-up in all cases: scale not given: the % may be the effect or the level left
Platelet [1] = test: Inhibition of platelet activating factor-induced platelet aggregation in rabbit platelets at 100 ug/mL treated […] before […] challenge relative to control; assay type: functional, Oryctolagus cuniculus
Procedure, shortened: (§1)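 Rabbit platelets were preincubated at 37 °C for 3 min with compound at 100 μg/mL, or with 0.5% DMSO as the control, before the inducer was added. Inducers were thrombin 0.1 U/mL, arachidonic acid 100 μM, collagen 10 μg/mL, or PAF. The read-out was % aggregation, with 3–6 replicates.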

Platelet [2] = test: Inhibition of platelet activating factor-induced platelet aggregation in rabbit platelets at 20 ug/mL treated 3 mins before platelet activating factor challenge relative to control
Platelet [3] = test: Inhibition of platelet activating factor-induced platelet aggregation in rabbit platelets at 50 ug/mL treated […] before […] challenge relative to control; assay type: functional, Oryctolagus cuniculus
Procedure, shortened: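 PAF-induced aggregation of rabbit platelets was run after 3 min preincubation at 37 °C with compound at graded levels or 0.5% DMSO control. PAF is given as 2 ng/mL in the footnote and 2 nM in the column header. Output is % aggregation with n per point.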

Platelet [4] = test: Inhibition of thrombin-induced platelet aggregation in rabbit platelets at 100 ug/mL treated […] before thrombin challenge relative to control; assay type: functional, Oryctolagus cuniculus; procedure, shortened: as §1
Platelet [5] = test: Inhibition of arachidonic acid-induced platelet aggregation in rabbit platelets at 100 ug/mL treated […] before […] challenge relative to control; assay type: functional, Oryctolagus cuniculus; procedure, shortened: as §1
Platelet [6] = test: Inhibition of platelet activating factor-induced platelet aggregation in rabbit platelets at 5 ug/mL treated 3 mins before platelet activating factor challenge relative to control
Platelet [7] = test: Inhibition of platelet activating factor-induced platelet aggregation in rabbit platelets at 10 ug/mL treated 3 mins before platelet activating factor challenge relative to control
Platelet [8] = test: Inhibition of collagen-induced platelet aggregation in rabbit platelets at 100 ug/mL treated […] before […] challenge relative to control; assay type: functional, Oryctolagus cuniculus; procedure, shortened: as §1
Platelet [9] = test: Inhibition of arachidonic acid-induced platelet aggregation in rabbit platelets at 10 ug/mL treated 3 mins before arachidonic acid challenge relative to control
Platelet [10] = test: Inhibition of arachidonic acid-induced platelet aggregation in rabbit platelets at 20 ug/mL treated 30 mins before […] challenge relative to control; assay type: functional, Oryctolagus cuniculus
Platelet [11] = test: Inhibition of arachidonic acid-induced platelet aggregation in rabbit platelets at 50 ug/mL treated 30 mins before […] challenge relative to control; assay type: functional, Oryctolagus cuniculus
Platelet [12] = test: Inhibition of collagen-induced platelet aggregation in rabbit platelets at 50 ug/mL treated 30 mins before […] challenge relative to control; assay type: functional, Oryctolagus cuniculus
Platelet [13] = test: Inhibition of thrombin-induced platelet aggregation in rabbit platelets at 50 ug/mL treated 30 mins before thrombin challenge relative to control; assay type: functional, Oryctolagus cuniculus
Platelet [14] = test: Inhibition of arachidonic acid-induced platelet aggregation in rabbit platelets at 50 ug/mL treated 3 min before arachidonic acid challenge relative to control
Platelet [15] = test: Inhibition of arachidonic acid-induced platelet aggregation in rabbit platelets at 5 ug/mL treated 3 mins before arachidonic acid challenge relative to control

| Structure (SMILES) | Activity (Platelet [1]) [%] | Activity (Platelet [2]) [%] | Activity (Platelet [3]) [%] | Activity (Platelet [4]) [%] | Activity (Platelet [5]) [%] | Activity (Platelet [6]) [%] | Activity (Platelet [7]) [%] | Activity (Platelet [8]) [%] | Activity (Platelet [9]) [%] | Activity (Platelet [10]) [%] | Activity (Platelet [11]) [%] | Activity (Platelet [12]) [%] | Activity (Platelet [13]) [%] | Activity (Platelet [14]) [%] | Activity (Platelet [15]) [%] |
| --- | --- | --- | --- | --- | --- | --- | --- | --- | --- | --- | --- | --- | --- | --- | --- |
| COc1cc2c(O)c3c4c(cc(OC)c(OC)c4c2cc1OC)CCN3C | 0 | 25.2 | 0 | 78.8 | 21.8 | 77.9 | 64.9 | 12.7 |  |  |  |  |  |  |  |
| COc1cc2c3c(cc4ccccc4c3c1O)N(C)CC2 [DEHYDROLIRINIDINE] | 51.7 |  |  | 86.3 | 0 |  |  | 0 | 82.8 | 77.6 | 23.8 |  |  |  |  |
| COc1cc2ccnc3c2c(c1OC)-c1ccccc1C3=O [LYSICAMINE] |  |  | 83.7 |  |  |  |  |  |  |  | 16.3 | 55.2 | 88.9 |  |  |
| COc1cc2c(cc1OC)-c1c(OC)c(OC)cc3ccnc(c13)C2=O [OXOGLAUCINE] |  |  | 84.4 |  |  |  |  |  |  |  |  | 74.4 | 87 | 55.8 |  |
| COc1cc2c(cc1OC)-c1c(OC)c(OC)c(OC)c3ccnc(c13)C2=O [OXOPURPUREINE] | 87.2 |  |  |  | 43.7 |  |  | 53.5 |  |  |  |  |  |  |  |
| COc1cc2c(cc1OC)-c1c(OC)c(O)cc3c1[C@H](C2)N(C)CC3 [PREDICENTRINE] | 74 |  |  | 88.9 | 0 |  |  | 0 |  | 83.2 | 62 |  |  |  |  |
| COc1cc2c(cc1OC)-c1c(OC)c(OC)c(O)c3c1[C@@H](C2)N(C)CC3 [THALBAICALIDINE] | 73.6 |  |  | 86.3 | 4.2 |  |  | 0 |  | 82.2 | 72.2 |  |  |  |  |
| CNCCc1c(OC)c(OC)c(OC)c2c1ccc1cc(OC)c(OC)cc12 [THALICPUREINE] | 0 | 55.5 | 3.9 | 33.6 | 0 | 82.4 | 78.8 | 0 | 74.2 | 41.9 | 0 |  |  |  | 83.7 |
